Rows were chosen to be rich in hits. Some 2.1% of all compounds tested hit in one or more screens of this group.
Phagocytosis inh: inhibitors of macrophage phagocytosis, primary screen, imaging, J774A.1 cells, IgG beads; inhibition, % at 5 µM; hit rate 0.07% among 110,000; AID 1029, 2008; J774A.1 macrophage IgG-bead phagocytosis;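 active = inhibition above the mean of the plate negative controls plus 5 SD, cut at about 13% in these data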;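 also: phagocytic index as fraction of beads internalized from green versus red external bead signal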
Yeast life ext: compounds extending yeast replicative lifespan, primary screen, S. cerevisiae, OD615; inhibition of the nicotinamide effect, % at 10 µM; S. cerevisiae growth with nicotinamide; deaD strain in restrictive glucose medium; hit rate 0.68% among 130,000; AID 775, 2007;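 active = inhibition above a set limit, placed 3 SD over the median of all compounds, cut at about 26% in these data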
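Test system – modified budding yeast, DeaD strain · Compound – single dose 10 µM compound, 0.25% DMSO · Times – culture preincubation 4 h, compound exposure 48 h, both 30 °C · Detection – optical density (absorbance) at 615 nm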
MRP-1 activ: H69AR viability gain despite doxorubicin, primary screen, MRP-1 activator project, H69AR cells, CellTiter-Glo | AID 799, 2007 | viability increase, % at 10 µM | viability rescue | hit rate 0.61% among 140,000;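 active = viability gain under doxorubicin at or above a set limit, the compound median plus 3 SD, cut at about 4.7% in these data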;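 also: MRP-1 overexpressing cells given doxorubicin 25 µM after compound pretreatment; 18-22 h compound pretreatment then 72 h with doxorubicin before readout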
MRP resist rev: reversal of MRP1-mediated doxorubicin resistance, primary screen, H69AR cells, doxorubicin co-treatment; AID 602, 2007; hit rate 0.04% among 85,000; differential viability (reversal), % at 10 µM; H69AR cells + 2 uM doxorubicin, CellTiter-Glo, 72 h;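 active = viability drop by adding the cancer drug above about 55%, with treated viability meeting a 40% cutoff, limit read from the data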;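 also: larger differential means the compound sensitizes cells more to doxorubicin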
Yeast growth inh: growth inhibitors of yeast BB579 in restrictive medium, primary screen, yeast lifespan-shortening project, S. cerevisiae. OD615, 48 h. inhibition, % at 10 µM. hit rate 0.51% among 140,000;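 active = inhibition above a set limit, 3 SD over the mean compound inhibition, cut at about 44% in these data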
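controls = amphotericin B 10 µg/mL, positive | assay system = DeaD yeast strain BB579 | schedule = 48 h compound exposure at 30 °C after 4 h preincubation | detection = OD615 turbidity measurement | medium = restrictive CSMM-D medium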
SDO1 yeast rescue: growth rescue of sdo1-depleted yeast, primary screen, S. cerevisiae, bone marrow failure model; AID 817, 2007; z-score at 10 µM; S. cerevisiae sdo1-depleted JHY4D growth rescue, OD600 30 h; stronger effect = higher value; pdr5 snq2 efflux-pump mutant strain; hit rate 0.21% among 140,000;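 active = z-score above 3 at both the 24 hr and the 30 hr optical density reads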
A number is an active result; [ ] = another dose, or the depositor's remark.

`Oc1ccc(Oc2ncc(Cl)cc2Cl)cc1` gave Phagocytosis inh inactive, Yeast life ext inactive, MRP-1 activ inactive, MRP resist rev inactive, Yeast growth inh inactive and SDO1 yeast rescue inactive.
CC(CCc1ccccc1)NC(=O)CSc1nccc(=O)[nH]1 (configuration not stated) was read as Phagocytosis inh inactive, Yeast life ext inactive, MRP-1 activ inactive, MRP resist rev inactive, Yeast growth inh inactive and SDO1 yeast rescue inactive.
O=C(Oc1ccccc1C(=O)Nc1ccccc1)c1ccc(Br)c([N+](=O)[O-])c1 was read as Phagocytosis inh inactive, Yeast life ext inactive, MRP-1 activ inactive, Yeast growth inh inactive and SDO1 yeast rescue inactive.
For CCCn1c(=O)[nH]c(=O)c2c1nc(-c1ccccc1)n2CCN1CCOCC1 the results were Phagocytosis inh inactive, Yeast life ext 57, MRP-1 activ inactive, MRP resist rev inactive, Yeast growth inh inactive and SDO1 yeast rescue inactive.
For Cn1c2ccccc2c(=O)c2c(=O)n(C3CCCCC3)c(-c3cccs3)nc21 the results were Yeast life ext inactive, MRP-1 activ inactive, MRP resist rev inactive, Yeast growth inh inactive and SDO1 yeast rescue inactive.
`CC1CCC(NC(=O)Cn2c3c(c(-c4ccccc4Cl)cc2=O)CCC3)CC1` (configuration not stated) gave Phagocytosis inh inactive, Yeast life ext inactive, MRP-1 activ 8.2, MRP resist rev inactive, Yeast growth inh inactive and SDO1 yeast rescue inactive.
CC(C)Sc1nc(N)nc(-c2cccs2)c1C#N was read as Phagocytosis inh inactive, Yeast life ext inactive, MRP-1 activ inactive, Yeast growth inh 76 and SDO1 yeast rescue inactive.
`CCOC(=O)CC(=O)Nc1ccccc1C(=O)O` gave Yeast life ext inactive, MRP-1 activ inactive, Yeast growth inh inactive and SDO1 yeast rescue inactive.
`CC(C)n1nc(C(=O)Oc2cccc(Cl)c2Cl)c2ccccc2c1=O` gave Phagocytosis inh inactive, Yeast life ext 34.7, MRP-1 activ inactive, Yeast growth inh inactive and SDO1 yeast rescue inactive.
For COc1ccc(/C=N/NC(=O)CCCC(=O)NC2CCCCC2)cc1 the results were Phagocytosis inh inactive, Yeast life ext inactive, MRP-1 activ inactive, Yeast growth inh inactive and SDO1 yeast rescue inactive.
Cc1nc(=O)c(-c2ccccc2)c(C)n1-c1ccc(C(=O)O)cc1 was read as Phagocytosis inh inactive, Yeast life ext inactive, MRP-1 activ 9.1, MRP resist rev inactive, Yeast growth inh inactive and SDO1 yeast rescue inactive.
For Cc1ccc(C(=O)Oc2ccc(C(=O)COC(=O)c3cnccn3)cc2)cc1 the results were Phagocytosis inh inactive, Yeast life ext inactive, MRP-1 activ inactive, MRP resist rev inactive, Yeast growth inh inactive and SDO1 yeast rescue inactive.
O=C(OCC(=O)N1CCN(c2ccccc2)CC1)c1cccc(Cl)c1 was read as MRP-1 activ inactive, MRP resist rev inactive, Yeast growth inh inactive and SDO1 yeast rescue inactive.
CCc1cccc(NC(=O)CCCSc2nc3ccccc3[nH]2)c1 was read as Phagocytosis inh inactive, Yeast life ext inactive, MRP-1 activ inactive, Yeast growth inh inactive and SDO1 yeast rescue inactive.
`Nc1nc2sc3c(c2c(=O)s1)CCCC3` gave Phagocytosis inh inactive, Yeast life ext inactive, MRP-1 activ inactive, MRP resist rev inactive, Yeast growth inh 53 and SDO1 yeast rescue inactive.
Cc1cccc(C(=O)NNC(=O)CN2C(=O)c3ccccc3C2=O)c1 was read as Phagocytosis inh inactive, Yeast life ext inactive, MRP-1 activ 4.8, Yeast growth inh inactive and SDO1 yeast rescue inactive.
Oc1c(CN2CCCCC2)cc(Br)c2cccnc12 was read as Yeast life ext inactive, MRP-1 activ inactive, Yeast growth inh 98 and SDO1 yeast rescue inactive.
For CC1(C)Cc2c(sc3c2c(=N)n(Cc2ccco2)c(=O)n3CC(=O)Nc2cccc(Cl)c2)CO1 the results were Phagocytosis inh inactive, Yeast life ext inactive, MRP-1 activ inactive, MRP resist rev inactive, Yeast growth inh inactive and SDO1 yeast rescue inactive.

Screens as filed in PubChem BioAssay.
